Activity, Bmax and Drug uptake data for two compounds are collected here from ChEMBL document CHEMBL1938298, “Synthesis and characterization of [¹²⁵I]2-iodo N-[(S)-{(S)-1-methylpiperidin-2-yl}(phenyl)methyl]3-trifluoromethyl-benzamide as novel imaging probe for glycine transporter 1” (Bioorg Med Chem, 2011).

The target of data set [1] is T1, Sodium- and chloride-dependent glycine transporter 1 (Rattus norvegicus) (UniProt P28572).
T1 sequence (whole entry): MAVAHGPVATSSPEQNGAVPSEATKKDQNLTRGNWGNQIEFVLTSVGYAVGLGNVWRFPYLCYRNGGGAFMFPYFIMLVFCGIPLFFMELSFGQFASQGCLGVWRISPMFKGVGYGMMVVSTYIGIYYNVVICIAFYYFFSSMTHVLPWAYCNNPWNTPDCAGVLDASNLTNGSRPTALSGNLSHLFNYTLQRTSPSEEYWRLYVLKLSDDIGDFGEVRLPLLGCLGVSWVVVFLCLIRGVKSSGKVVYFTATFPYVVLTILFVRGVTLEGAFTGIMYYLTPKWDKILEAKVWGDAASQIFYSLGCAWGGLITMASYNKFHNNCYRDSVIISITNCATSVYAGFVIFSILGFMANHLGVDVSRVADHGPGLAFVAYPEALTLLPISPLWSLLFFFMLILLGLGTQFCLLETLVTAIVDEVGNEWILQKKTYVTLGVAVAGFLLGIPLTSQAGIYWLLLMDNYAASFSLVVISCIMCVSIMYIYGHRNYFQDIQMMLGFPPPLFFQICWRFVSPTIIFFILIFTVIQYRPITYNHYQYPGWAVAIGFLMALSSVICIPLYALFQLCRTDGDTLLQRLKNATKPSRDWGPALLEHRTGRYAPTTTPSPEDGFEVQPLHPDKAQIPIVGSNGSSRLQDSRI
In words: Binding affinity to GlyT1 in rat brain thalamus at 0.03 to 0.04 nM preincubated for 20 mins in binding buffer before compound addition measured after 30 mins by autoradiography in presence of 10 mM GlyT1 substrate glycine relative to control. Format: tissue-based. As to conditions: tested as the 125I-labelled form.

For data set [2], the system named is Mus musculus. In words: In vivo binding affinity to GlyT1 in ddY mouse brain cortex at 33.3 kBq, iv after 60 mins in presence of SSR504734 2 mg/kg, iv administered 15 mins prior to compound administration relative to control. Format: functional, organism-based. As to conditions: tested as the 125I-labelled form. Details: dose 2 mg/kg. The essentials: (§1)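 Blocking study in male ddY mice (6 weeks, 30–35 g). The blocker (2 mg/kg in 30% DMSO/saline) was injected i.v. 15 min before about 33.3 kBq [125I]tracer i.v.; mice were killed at 30 or 60 min. Brains were divided into cortex, corpus callosum, hippocampus, thalamus, midbrain, medulla and cerebellum, weighed and gamma-counted as % dose/g. Values are mean ± SD, n = 5–6, compared to control by Kruskal–Wallis with Dunn's post-test.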

The test system of data set [3] is Mus musculus. In words: In vivo binding affinity to GlyT1 in ddY mouse brain medullary region at 33.3 kBq, iv after 60 mins in presence of SSR504734 2 mg/kg, iv administered 15 mins prior to compound administration relative to control. The class given is functional, organism-based. Details: dose 2 mg/kg. As to conditions: Medulla of organ, tested as the 125I-labelled form.

Data set [4] relates to Mus musculus. In words: In vivo binding affinity to GlyT1 in ddY mouse brain cerebellum at 33.3 kBq, iv after 60 mins in presence of SSR504734 2 mg/kg, iv administered 15 mins prior to compound administration relative to control. Format: functional, organism-based. Set-up: dose 2 mg/kg. The following applies: tested as the 125I-labelled form. The method in brief: as §1
For data set [5], the target named is T1, Sodium- and chloride-dependent glycine transporter 1 (Rattus norvegicus). Kind of data set: Binding affinity to GlyT1 in rat brain corpus callosum at 0.03 to 0.04 nM preincubated for 20 mins in binding buffer before compound addition measured after 30 mins by autoradiography in presence of 0.01 mM GlyT1 inhibitor ALX5407 relative to control. Format: tissue-based. The following applies: tested as the 125I-labelled form. The essentials:
(§2)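 Rat brain sagittal sections (20 µm) preincubated 20 min at 25 °C in Tris-HCl buffer pH 7.5 (NaCl, KCl, MgCl2, CaCl2), then 30 min at 25 °C with [125I] tracer (100 kBq, 0.03–0.04 nM) plus competitor (10 µM; glycine 1 or 10 mM). Cold washes, imaging plate 3 days, ROI PSL minus background per mm². % control from ≥triplicate slices, three rats.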

Data set [6] has the same target. In words: Binding affinity to GlyT1 in rat brain corpus callosum at 0.03 to 0.04 nM preincubated for 20 mins in binding buffer before compound addition measured after 30 mins by autoradiography in presence of 10 mM GlyT1 substrate glycine relative to control. Format: tissue-based. The following applies: tested as the 125I-labelled form. The method in brief:
as §2

For data set [7] the target is unchanged. Kind of data set: Binding affinity to GlyT1 in rat brain hippocampus at 0.03 to 0.04 nM preincubated for 20 mins in binding buffer before compound addition measured after 30 mins by autoradiography in presence of 0.01 mM NMDA receptor glycine site antagonist L-701,324 relative to control. The class given is tissue-based. The following applies: tested as the 125I-labelled form. The essentials: as §2

The target is the same in data set [8]. Kind of data set: Binding affinity to GlyT1 in rat brain midbrain at 0.03 to 0.04 nM preincubated for 20 mins in binding buffer before compound addition measured after 30 mins by autoradiography in presence of 10 mM GlyT1 substrate glycine relative to control. The class given is tissue-based. The following applies: tested as the 125I-labelled form.
Data set [9] shares this target. In words: Binding affinity to GlyT1 in rat brain midbrain at 0.03 to 0.04 nM preincubated for 20 mins in binding buffer before compound addition measured after 30 mins by autoradiography in presence of 0.01 mM GlyT2 inhibitor ORG25543 relative to control. Format: tissue-based. As to conditions: tested as the 125I-labelled form. The essentials:
as §2

The target is the same in data set [10]. In words: Binding affinity to GlyT1 in rat cortical brain homogenate assessed per mg of protein after 60 mins by gamma counting. The class given is tissue-based. The following applies: tested as the 125I-labelled form. The essentials: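 Saturation binding on washed rat cortical membranes (25 µg protein) with [125I]tracer 0.1–20 nM in TB1 buffer (120 mM NaCl, 2 mM KCl, 1 mM CaCl2, 1 mM MgCl2, 10 mM HEPES, pH 7.5), 60 min at room temperature. Nonspecific binding defined with 10 µM unlabeled ligand. GF/B filtration with ice-cold buffer washes, gamma counting; Kd and Bmax from saturation analysis.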

For data set [11], the system named is Liver. In words: Drug uptake in ddY mouse liver at 11.1 kBq, iv after 0.5 min by gamma counting. As to conditions: in vivo. The class given is ADME, organism-based. The method in brief:
(§3)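 Male ddY mice (6 weeks, 30–35 g) were given about 11.1 kBq of [125I]tracer in 0.1 mL i.v. via the tail vein. At each time point the animals were killed and organs dissected, weighed and gamma-counted. Uptake is expressed as % injected dose per gram of tissue, mean ± SD, n = 5–6.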

Data set [12] deals with Liver. Kind of data set: Drug uptake in ddY mouse liver at 11.1 kBq, iv after 30 min by gamma counting. As to conditions: in vivo, 0.5 h. Format: ADME, organism-based. The method in brief: as §3
Data set [13] concerns Mus musculus. In words: In vivo binding affinity to GlyT1 in ddY mouse brain thalamus at 33.3 kBq, iv after 60 mins in presence of nonradioactive compound 2 mg/kg, iv administered 15 mins prior to compound administration relative to control. The class given is functional.
The test system of data set [14] is Stomach. Kind of data set: Drug uptake in ddY mouse stomach at 11.1 kBq, iv after 5 min by gamma counting. The class given is ADME, organism-based. The following applies: in vivo. The method in brief:
as §3

Data set [15] relates to Stomach. Kind of data set: Drug uptake in ddY mouse stomach at 11.1 kBq, iv after 60 min by gamma counting. The following applies: in vivo, 1 h. The class given is ADME, organism-based. The method in brief: as §3
For data set [16], the system named is Stomach. Kind of data set: Drug uptake in ddY mouse stomach at 11.1 kBq, iv after 180 min by gamma counting. The following applies: in vivo, 3 h. Format: ADME, organism-based. The essentials:
as §3

Data set [17] relates to Pancreas. In words: Drug uptake in ddY mouse pancreas at 11.1 kBq, iv after 0.5 min by gamma counting. The class given is ADME, organism-based. The following applies: in vivo. The essentials:
as §3

Data set [18] deals with Brain. In words: Drug uptake in ddY mouse brain at 11.1 kBq, iv after 5 min by gamma counting. The following applies: in vivo. The class given is ADME, organism-based. The essentials:
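Male ddY mice (6 weeks, 30–35 g) received about 11.1 kBq [125I]tracer in 0.1 mL i.v. via tail vein. Killed at set times, organs dissected and weighed, radioactivity gamma counted. Reported as % injected dose/g tissue, mean ± SD, n = 5–6.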

The structures appear in SMILES notation. Calls of active or inactive are those of the source. No cut-off for these calls is given here.

On to `CN1CCCC[C@H]1[C@@H](NC(=O)c1cccc(C(F)(F)F)c1I)c1ccccc1`, for which the Activity was determined as 52.7% in [1]; 27.8% in data set [5]; 39.6% in data set [6]; 90.9% in data set [7]; 52.1% in [8]; 115% in [9]. Besides, the result in data set [2], in [3] and in data set [4] was inactive. In addition, the Bmax in [10] was 3.4 pmol.
As for `CN1CCCC[C@H]1[C@@H](NC(=O)c1cccc(C(F)(F)F)c1[125I])c1ccccc1`, the Drug uptake in [11] is 1.82 % ID/g; in [12] it was 14.74 % ID/g; in data set [14], 3.3 % ID/g; in data set [15], 8.26 % ID/g; in data set [16], 12.73 % ID/g; in [17] it was 1.18 % ID/g. In data set [18], this compound registered a Drug uptake of 1.33 % ID/g. The Activity in [13] came to 58%.
